# SENP8 block-1 – human SENP8 protease inhibitors, primary screen, biochemical, fluorescence, Nedd8 protein substrate, uHTS; Sentrin-specific protease 8 (Homo sapiens), Q96LD8; recombinant SENP8; inhibition, % at 20 µM; hit rate 0.64% among 360,000; in the data active = inhibition mostly above about 40%, no sharp cut-off; inactive = mostly below about 27%
# Target sequence (Q96LD8 whole entry, looked up): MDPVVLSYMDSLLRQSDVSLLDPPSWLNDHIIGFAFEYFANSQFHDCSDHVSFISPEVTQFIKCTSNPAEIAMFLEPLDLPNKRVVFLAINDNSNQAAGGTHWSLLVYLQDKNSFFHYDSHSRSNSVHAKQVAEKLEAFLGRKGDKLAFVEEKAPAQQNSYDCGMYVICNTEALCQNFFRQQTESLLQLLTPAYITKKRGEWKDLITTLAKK
# SENP7 block – SENP7 protease inhibitors, primary screen, biochemical, luminescence, uHTS | Sentrin-specific protease 7 (Homo sapiens), Q9BQF6 | recombinant SENP7, Z-RLRGG-aminoluciferin luminescence, 40 min | inhibition, % at 5 µM | hit rate 1.5% among 330,000 | AID 434973, 2010;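 active = inhibition above about 50% at the single test dose, limit read from the data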;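 note: plate controls were DMSO with enzyme for no effect and no enzyme buffer wells for full effect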
# Target sequence (Q9BQF6 706-1050 limits assumed): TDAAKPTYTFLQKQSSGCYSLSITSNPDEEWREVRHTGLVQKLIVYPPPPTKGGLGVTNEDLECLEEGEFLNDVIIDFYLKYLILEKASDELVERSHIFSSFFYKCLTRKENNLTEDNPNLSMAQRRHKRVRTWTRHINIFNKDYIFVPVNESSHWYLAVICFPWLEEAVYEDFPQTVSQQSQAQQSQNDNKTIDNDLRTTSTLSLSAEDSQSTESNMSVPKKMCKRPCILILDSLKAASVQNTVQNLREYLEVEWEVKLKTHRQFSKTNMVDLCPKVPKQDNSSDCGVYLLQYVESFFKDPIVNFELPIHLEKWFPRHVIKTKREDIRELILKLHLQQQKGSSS
# Apaf-1 inh – inhibitors of human Apaf-1 apoptosome, primary screen, biochemical, DEVD-Rh110 fluorescence, uHTS; reconstituted apoptosome caspase-3 activity; inhibition, % at 20 µM; hit rate 0.71% among 330,000; AID 489030, 2010; active = inhibition of at least 40% at 20 µM;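 note: plate controls were DMSO wells for no effect and DEVD-CHO caspase inhibitor wells for full effect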
#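 Material: cell-free apoptosome with Apaf-1, procaspase-3 and caspase-9; Buffer or medium: Hepes pH 7.5 with detergent and BSA; Reagent: cytochrome c trigger plus (Z-DEVD)2-Rh110 caspase-3 substrate; Times: compound with Apaf-1, dATP, procaspase-3 30 min, then 50 min reaction, room temperature; Technique: Rh110 fluorescence intensity.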
# UBC13 polyUb – UBC13 polyubiquitin chain formation inhibitors, primary screen, biochemical, TR-FRET, uHTS; inhibition, % at 20 µM; AID 485273, 2010; Ubiquitin-conjugating enzyme E2 N (Homo sapiens), P61088; hit rate 0.47% among 330,000; in the data active = inhibition above about 45%, passing the limit was not always enough
# SENP6 block – SENP6 protease inhibitors, primary screen, biochemical, luminescence, uHTS | Sentrin-specific protease 6 (Homo sapiens), Q9GZR1 | Recombinant SENP6 catalytic domain, aminoluciferin luminescence | inhibition, % at 10 µM | hit rate 1.8% among 330,000 | AID 2599, 2010;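 active = inhibition above about 50% at the single tested dose, limit read from the data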;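 note: plate controls were DMSO wells with enzyme for no effect and DMSO wells lacking enzyme for full effect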
# SENP8 block-2 – SENP8 protease inhibitors, primary screen, biochemical, luminescence. Sentrin-specific protease 8 (Homo sapiens), Q96LD8. purified SENP8, Z-RLRGG-aminoluciferin cleavage. inhibition, % at 10 µM. hit rate 1.2% among 330,000; in the data active = inhibition above about 50%
# SENP8 conf – SENP8 protease inhibitors, retest, confirmation, biochemical, luminescence, single concentration; AID 488912, 2010; hit rate 40% among 6,200; Recombinant SENP8, Z-RLRGG-aminoluciferin luminescence, 60 min; inhibition, % at 12.5 µM; shares compounds with SENP7 block;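 active = mean inhibition across replicates above about 50%, limit read from the data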
# SENP6 conf – SENP6 protease inhibitors, confirmation, biochemical, luminescence, single concentration; inhibition, % at 12.5 µM; shares compounds with SENP7 block; recombinant SENP6, Z-RLRGG-aminoluciferin luminescence; AID 488915, 2010; hit rate 58% among 6,200
# SENP7 confirm – SENP7 protease inhibitors, retest, confirmation, biochemical, luminescence, single concentration. shares compounds with SENP7 block. recombinant SENP7, Z-RLRGG-aminoluciferin luminescence, 40 min. inhibition, % at 12.5 µM. hit rate 69% among 6,200. AID 488917, 2010
# Casp3 select – caspase-3 protease inhibitors, confirmation, selectivity assay for SENP inhibitor project, biochemical, single concentration; shares compounds with SENP7 block; purified caspase-3, Z-DEVD-aminoluciferin luminescence, 60 min; inhibition, % at 12.5 µM; hit rate 60% among 6,200; AID 488918, 2010;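 active = mean inhibition above about 50%, limit read from the data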;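 note: plate controls were enzyme with DMSO for no effect and wells without caspase-3 for full effect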
# Luc interf – interferes with luciferase luminescence in SENP counter-screen; shares compounds with SENP7 block; Pre-incubated SENP8/Z-RLRGG-aminoluciferin, luciferase luminescence interference; inhibition, % at 12.5 µM; hit rate 39% among 6,200; AID 488919;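 active = mean inhibition above about 50% when retested at one dose, limit read from the data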;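 note: plate controls were DMSO wells with completed reaction for no effect and substrate without enzyme for full effect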
# The depositor's hits bear a star; i = inactive; / = no result shown. An excerpt weighted towards active compounds, which were near 3% of everything screened.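 Rule for the calls, unless noted: active = mean inhibition above about 50% in the one-dose retest (limit read from the data); inactive = the rest.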
SMILES,SENP8 block-1,SENP7 block,Apaf-1 inh,UBC13 polyUb,SENP6 block,SENP8 block-2,SENP8 conf,SENP6 conf,SENP7 confirm,Casp3 select,Luc interf
CC(=O)C1CCC2C3C=CC4=CC(=O)CCC4(C)C3CCC12C (stereo not given),1,/,/,/,/,/,/,/,/,/,/
CC1(C)Cc2cccc(OCC(=O)OCC(=O)Nc3ccccc3)c2O1,5,-2,6,2,9,16,/,/,/,/,/
Cc1cccc(C(=O)n2c(=S)nc3ccccn32)c1,3,90*,10,0,91*,46,77*,82*,92*,69*,56*
Cc1ccsc1/C=C1\Oc2cc(OCC(=O)c3ccccc3)ccc2C1=O,-186,49,21,9,60*,41,-24,-24,-7,26,-4
O=C1Nc2ccccc2SC1c1ccccc1 (stereo not given),11,/,/,/,/,/,/,/,/,/,/
Cc1ccc(CSc2ccc(-c3ccco3)nn2)cc1,0,68*,-1,0,84*,-1,33,77*,96*,69*,30
Cc1cn([C@H]2C[C@H](O)[C@@H](CNCc3cccc(OC4CCCC4)c3)O2)c(=O)[nH]c1=O,-4,/,/,/,/,/,/,/,/,/,/
CCOc1ccc(C(=O)Nc2cc(C)ccn2)cc1,10,96*,8,5,91*,91*,-12,90*,100*,96*,91*
CCOc1ccc(Cl)cc1-c1cc(C(=O)NCc2cccc(C(F)(F)F)c2)[nH]n1,14,/,/,/,/,/,/,/,/,/,/
CC(=O)Nc1ccccc1C(=O)C(=O)Nc1ccc(C)c(C)c1,12,2,-14,0,2,-6,/,/,/,/,/
O=C(Nc1ccnc(=O)[nH]1)c1sc2ccccc2c1Cl,-78,54*,-21,29,74*,52*,2,-2,7,11,4
CCc1ccc(NC(=O)Nc2cccs2)cc1,9,47,4,-2,78*,57*,2,56*,89*,53*,8
COc1ccc(NC(C)C(=O)N/N=C/c2ccccc2OCc2cccc(Br)c2)cc1 (stereo not given),20,93*,12,-12,5,2,-13,-6,-9,7,-2
COc1ccc(C2C(=O)c3ccccc3C2=O)cc1,-19,12,7,-13,57*,62*,-8,67*,91*,84*,62*
COc1cc(C(=O)O/N=C(\N)c2ccccn2)cc(OC)c1OC,4,2,-5,5,-3,7,/,/,/,/,/
C=C1C2=C(C(=O)N1OC)[C@@H](O)[C@@](C)(O)[C@@H](CCCCC)O2,22,/,/,/,/,/,/,/,/,/,/
S=C(NCCc1ccccn1)Nc1ccccc1Cl,14,3,-8,3,-3,1,/,/,/,/,/
O=C(O)c1cccc(NC(=O)c2ccccc2)c1,12,/,/,/,/,/,/,/,/,/,/
O=[N+]([O-])c1ccc(/C=C/c2ccc3ccccc3n2)cc1,4,94*,5,-2,93*,91*,64*,78*,94*,78*,14
COc1cc(NC(=O)c2sc3ncn(CC(=O)N4CCCCC4C)c(=O)c3c2C)cc(OC)c1OC (stereo not given),5,/,/,/,/,/,/,/,/,/,/
CC1CCCN(C(=O)c2ccc(-c3ccccc3Cl)o2)C1 (stereo not given),8,16,39,10,50*,21,32,29,59*,26,16
CCCc1ccc(-c2ccc(F)c(N)c2)nc1,-7,96*,1,-1,95*,94*,94*,97*,103*,97*,96*
COc1cccc(/C=C2\SC(=S)N(CCCC(=O)Nc3ccc(C(=O)O)cc3)C2=O)c1,9,81*,11,-12,84*,84*,67*,76*,62*,58*,15
N#CC(C#N)=NNc1ccc([N+](=O)[O-])cc1,24,44,-6,-152,81*,74*,11,82*,93*,61*,83*
CC1(C)CC(Cc2ccc(Cl)nc2)N(C(=O)OC(C)(C)C)C1 (stereo not given),12,/,/,/,/,/,/,/,/,/,/
SMILES,SENP8 block-1,SENP7 block,Apaf-1 inh,UBC13 polyUb,SENP6 block,SENP8 block-2,SENP8 conf,SENP6 conf,SENP7 confirm,Casp3 select,Luc interf
O=C(Nc1ccc2c(c1)OCO2)C(=O)c1c[nH]c2ccccc12,14,81*,-15,-3,46,13,13,24,79*,75*,19
O=C(Nc1ccc2c(c1)OCCO2)C(=O)c1c[nH]c2ccccc12,13,99*,-2,3,87*,82*,79*,78*,101*,86*,92*
COc1ccc(OC)c(NC(=O)CSc2nnc(CNc3ccc(F)cc3)o2)c1,1,2,9,7,-4,1,/,/,/,/,/
Cc1cc(C(=O)N2CCC2(C)C(=O)Nc2ccc3[nH]ncc3c2)nn1C (stereo not given),17,/,/,/,/,/,/,/,/,/,/
Cc1ccc(/C(N)=N/OC(=O)c2ccc3c(c2)OCO3)cc1,2,42,-7,5,71*,60*,24,43,87*,81*,20
Oc1ccc(-c2nc3ccccc3s2)cc1,-437,99*,-22,7,98*,96*,99*,99*,102*,95*,95*
Cc1ccn2c(C(=O)c3ccc(Cl)cc3)cnc2c1,-24,52*,10,-4,70*,31,28,34,70*,62*,48

# Bioassay records: PubChem, Sanford-Burnham Center for Chemical Genomics
